Activity calls are given as the source filed them. No cut-off for these calls is given here.
Experiments:
[1] = test system: Liver microsomes; experiment: Metabolic stability in human liver microsomes assessed as clearance; type: ADME, Microsome
Outline: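 Human liver microsomes were used at a final 0.5 mg/ml in potassium phosphate buffer pH 7.4, with compound in DMSO, pre-incubated 10 min at 37 °C. The reaction was started with NADP, G6P, G6P-DH, MgCl2 3 mM and UDPGA 1 mM. Samples were taken at 0 and 30 min, quenched in acetonitrile and analysed by LC–MS/MS. A no-cofactor control and a 7-ethoxycoumarin standard were included.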

[2] = test system: Plasmodium berghei; experiment: Antimalarial activity as reduced parasitaemia against Plasmodium berghei ANKA infected NMRI mice (Mus musculus) at 30 mg/kg/day peroral dose over 4 days; type: functional; design: scale not given: the % may be the effect or the level left; conditions: route oral
Outline: (§1)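 NMRI mice, in groups of three, were infected with GFP-transfected P. berghei ANKA. Treatment started 1 day post-infection, once daily for 4 consecutive days. Compounds were formulated in 70/30 Tween 80/ethanol and diluted 10× with water. Read-outs were % parasitemia reduction on day 4 post-infection and survival versus untreated controls (n = 5). Cure meant no parasites by microscopy at day 30.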

[3] = target: T1, Histidine-rich protein PFHRP-II (Plasmodium falciparum) (UniProt P05227); experiment: Inhibition of beta-hematin formation as ratio to heme molar equivalent in Plasmodium falciparum; type: functional
T1 sequence (whole entry): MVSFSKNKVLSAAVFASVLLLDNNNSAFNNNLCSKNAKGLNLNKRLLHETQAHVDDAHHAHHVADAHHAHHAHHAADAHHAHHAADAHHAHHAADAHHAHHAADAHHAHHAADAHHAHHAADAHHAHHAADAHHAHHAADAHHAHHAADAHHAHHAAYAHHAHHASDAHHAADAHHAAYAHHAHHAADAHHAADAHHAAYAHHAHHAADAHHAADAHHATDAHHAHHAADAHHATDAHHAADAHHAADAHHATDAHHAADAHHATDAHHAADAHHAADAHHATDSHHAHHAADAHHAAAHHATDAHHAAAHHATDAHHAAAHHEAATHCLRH

[4] = test system: Plasmodium berghei; experiment: Antimalarial activity as reduced parasitaemia against Plasmodium berghei ANKA infected NMRI mice (Mus musculus) at 10 mg/kg/day peroral dose over 4 days; type: functional; design: scale not given: the % may be the effect or the level left; conditions: route oral; outline: as §1
[5] = test system: Plasmodium berghei; experiment: Antimalarial curative activity at day 30 against Plasmodium berghei ANKA infected NMRI mice (Mus musculus) at 30 mg/kg/day peroral dose over 4 days; type: functional, organism-based; outline: as §1
[6] = test system: Plasmodium berghei; experiment: Antimalarial activity as survival time against Plasmodium berghei ANKA infected NMRI mice (Mus musculus) at 3 mg/kg/day subcutaneous dose over 4 days; type: functional; outline: as §1
[7] = Cytotoxicity against human HMEC1 cells by MTT assay; type: cell-based; conditions: HMEC-1
[8] = test system: Plasmodium berghei; experiment: Antimalarial activity as reduced parasitaemia against Plasmodium berghei ANKA infected NMRI mice (Mus musculus) at 30 mg/kg subcutaneous dose after 3 days; type: functional; design: scale not given: the % may be the effect or the level left
Outline: (§2)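 GFP-transfected P. berghei ANKA-infected NMRI mice, in groups of three, got a single dose 1 day post-infection. Compounds were in 70/30 Tween 80/ethanol, diluted 10× with water. Read-outs were % parasitemia reduction on day 3 post-infection and survival time versus untreated controls (n = 5).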

[9] = test system: Plasmodium berghei; experiment: Antimalarial activity as survival time against Plasmodium berghei ANKA infected NMRI mice (Mus musculus) at 10 mg/kg/day peroral dose over 4 days; type: functional; conditions: route oral; outline: as §1
[10] = test system: Plasmodium berghei; experiment: Antimalarial activity as survival time in Plasmodium berghei ANKA infected NMRI mice (Mus musculus) at 100 mg/kg peroral dose after 3 days; type: functional; conditions: route oral; outline: as §2
[11] = test system: Plasmodium berghei; experiment: Antimalarial activity as survival time in Plasmodium berghei ANKA infected NMRI mice (Mus musculus) at 30 mg/kg subcutaneous dose after 3 days; type: functional; outline: as §2
[12] = test system: Plasmodium berghei; experiment: Antimalarial activity as survival time against Plasmodium berghei ANKA infected NMRI mice (Mus musculus) at 10 mg/kg/day subcutaneous dose over 4 days; type: functional; outline: as §1
[13] = test system: Plasmodium berghei; experiment: Antimalarial activity a survival time in Plasmodium berghei ANKA infected NMRI mice (Mus musculus) at 30 mg/kg/day peroral dose over 4 days; type: functional; conditions: route oral; outline: as §1
[14] = test system: K562; experiment: Cytotoxicity against human K562 cells by MTT assay; type: cell-based
[15] = test system: Plasmodium berghei; experiment: Antimalarial activity as reduced parasitaemia against Plasmodium berghei ANKA infected NMRI mice (Mus musculus) at 3 mg/kg/day subcutaneous dose over 4 days; type: functional; design: scale not given: the % may be the effect or the level left; outline: as §1
[16] = test system: Plasmodium berghei; experiment: Antimalarial activity as reduced parasitaemia against Plasmodium berghei ANKA infected NMRI mice (Mus musculus) at 10 mg/kg/day subcutaneous dose over 4 days; type: functional; design: scale not given: the % may be the effect or the level left; outline: as §1
[17] = Cytotoxicity against mouse WEHI clone 13 cells by MTT assay; type: cell-based
[18] = test system: Plasmodium berghei; experiment: Antimalarial activity as reduced parasitaemia against Plasmodium berghei ANKA infected NMRI mice (Mus musculus) at 100 mg/kg peroral dose after 3 days; type: functional; design: scale not given: the % may be the effect or the level left; conditions: route oral; outline: as §2
[19] = test system: Mus musculus; experiment: Toxicity in CD1 mouse assessed as body weight variation at 100 mg/kg, ip after 13 days; type: organism-based; design: dose 100 mg/kg, route intraperitoneal; conditions: in vivo, 312 h
Outline: (§3)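 Intraperitoneal dosing was given to groups of 4 mice alongside an untreated control group. Surviving mice were counted and signs noted. Mean body weight was recorded initially and after 5 and 13 days, expressed as % variation.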

[20] = test system: Plasmodium falciparum; experiment: Antimalarial activity against chloroquine-resistant Plasmodium falciparum W2 by LDH assay; type: functional, organism-based
Outline: (§4)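 Parasite growth inhibition in P. falciparum culture was read as parasite lactate dehydrogenase production. IC50 is the mean of 3–4 experiments, each run in triplicate.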

[21] = test system: Mus musculus; experiment: Toxicity in CD1 mouse assessed as body weight variation at 50 mg/kg, ip after 13 days; type: organism-based; design: dose 50 mg/kg, route intraperitoneal; conditions: in vivo, 312 h; outline: as §3
[22] = test system: Mus musculus; experiment: Toxicity in CD1 mouse assessed as body weight variation at 150 mg/kg, ip after 5 days; type: organism-based; design: dose 150 mg/kg, route intraperitoneal; conditions: in vivo, 120 h; outline: as §3
[23] = test system: Plasmodium falciparum; experiment: Antimalarial activity against chloroquine-sensitive Plasmodium falciparum D10 by LDH assay; type: functional, organism-based; outline: as §4
[24] = test system: Mus musculus; experiment: Toxicity in CD1 mouse assessed as survival at 50 mg/kg, ip; type: organism-based; design: dose 50 mg/kg, route intraperitoneal; conditions: in vivo; outline: as §3
[25] = test system: Mus musculus; experiment: Toxicity in CD1 mouse assessed as body weight variation at 150 mg/kg, ip after 13 days; type: organism-based; design: dose 150 mg/kg, route intraperitoneal; conditions: in vivo, 312 h; outline: as §3
[26] = test system: Plasmodium falciparum; experiment: Antimalarial activity against chloroquine-resistant Plasmodium falciparum K1 by [3H]hypoxanthine uptake; type: functional, organism-based
Outline: (§5)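 Growth inhibition of P. falciparum was measured by [3H]-hypoxanthine incorporation. IC50 is the mean of two experiments.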

[27] = test system: Mus musculus; experiment: Toxicity in CD1 mouse assessed as body weight variation at 100 mg/kg, ip after 5 days; type: organism-based; design: dose 100 mg/kg, route intraperitoneal; conditions: in vivo, 120 h; outline: as §3
[28] = test system: Mus musculus; experiment: Toxicity in CD1 mouse assessed as body weight variation at 50 mg/kg, ip after 5 days; type: organism-based; design: dose 50 mg/kg, route intraperitoneal; conditions: in vivo, 120 h; outline: as §3
[29] = test system: Mus musculus; experiment: Toxicity in CD1 mouse assessed as survival at 100 mg/kg, ip; type: organism-based; design: dose 100 mg/kg, route intraperitoneal; conditions: in vivo; outline: as §3
[30] = test system: Plasmodium falciparum; experiment: Antimalarial activity against chloroquine-sensitive Plasmodium falciparum NF54 by [3H]hypoxanthine uptake; type: functional, organism-based; outline: as §5

Row | Structure (SMILES) | CL [1] [mL/min/g] | Activity [2] [%] | Activity [3] | Activity [4] [%] | Activity [5] | Activity [6] [days] | IC50 [7] [nM] | Activity [8] [%] | Activity [9] [days] | Activity [10] [days] | Activity [11] [days] | Activity [12] [days] | Activity [13] [days] | IC50 [14] [nM] | Activity [15] [%] | Activity [16] [%] | IC50 [17] [nM] | Activity [18] [%] | IC50 [20] [nM] | IC50 [23] [nM] | also measured
1 | CCOc1ccc2ccc(=O)oc2c1 [ETHOXYCOUMARIN] | 7 | – | – | – | – | – | – | – | – | – | – | – | – | – | – | – | – | – | – | – | –
2 | CCN(CC)CCCC(C)Nc1ccnc2cc(Cl)ccc12.O=P(O)(O)O.O=P(O)(O)O (stereo not drawn) [CHLOROQUINE PHOSPHATE] | – | >99.9 | 1.69 | 99.9 | Active | 9.3 | > 40000 | 99.2 | 22.3 | 14.7 | 9.7 | 15.7 | 30 | 31800 | 99.8 | >99.9 | > 40000 | 99.2 | – | – | –
3 | Clc1ccc2c(NCC34CCCN3CCC4)ccnc2c1 | 1.5 | >99.9 | 1.06 | >99.9 | – | 7.3 | > 60000 | 99.7 | 25.7 | 13.7 | 10.3 | 29.3 | 25 | 18100 | 96 | >99.9 | 24700 | 99.5 | 28.9 | 30.6 | Activity [19]: 22.2%; Activity [21]: 20.8%; Activity [22]: 12.9%; Activity [24]: Non-toxic; Activity [25]: 22.9%; IC50 [26]: 10.6 nM; Activity [27]: 10.1%; Activity [28]: 8.3%; Activity [29]: Non-toxic; IC50 [30]: 10.9 nM
4 | Clc1ccc2c(NCCC34CCCN3CCC4)ccnc2c1 | – | >99.9 | 1.66 | >99.9 | Active | 9.3 | > 60000 | 99.1 | 14.7 | 12.3 | 8.7 | 15.3 | 30 | 17600 | 94 | >99.9 | 61400 | 98 | 54.7 | 5.5 | IC50 [26]: 19.6 nM; IC50 [30]: 6.33 nM
